Not all results are given here.
Apaf1 activ = activators of human Apaf-1 apoptosome, primary screen, biochemical, DEVD-Rh110 fluorescence, uHTS; Apaf-1 apoptosome caspase-3 activation; active compounds read low; 330,000 compounds, 0.31% hits; Apoptotic protease-activating factor 1 (Homo sapiens), O14727; AID 489031, 2010; activity change, negative = activation, % at 20 µM;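 active = activity change at or below -40% at 20 µM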
Target sequence (O14727 whole entry, looked up): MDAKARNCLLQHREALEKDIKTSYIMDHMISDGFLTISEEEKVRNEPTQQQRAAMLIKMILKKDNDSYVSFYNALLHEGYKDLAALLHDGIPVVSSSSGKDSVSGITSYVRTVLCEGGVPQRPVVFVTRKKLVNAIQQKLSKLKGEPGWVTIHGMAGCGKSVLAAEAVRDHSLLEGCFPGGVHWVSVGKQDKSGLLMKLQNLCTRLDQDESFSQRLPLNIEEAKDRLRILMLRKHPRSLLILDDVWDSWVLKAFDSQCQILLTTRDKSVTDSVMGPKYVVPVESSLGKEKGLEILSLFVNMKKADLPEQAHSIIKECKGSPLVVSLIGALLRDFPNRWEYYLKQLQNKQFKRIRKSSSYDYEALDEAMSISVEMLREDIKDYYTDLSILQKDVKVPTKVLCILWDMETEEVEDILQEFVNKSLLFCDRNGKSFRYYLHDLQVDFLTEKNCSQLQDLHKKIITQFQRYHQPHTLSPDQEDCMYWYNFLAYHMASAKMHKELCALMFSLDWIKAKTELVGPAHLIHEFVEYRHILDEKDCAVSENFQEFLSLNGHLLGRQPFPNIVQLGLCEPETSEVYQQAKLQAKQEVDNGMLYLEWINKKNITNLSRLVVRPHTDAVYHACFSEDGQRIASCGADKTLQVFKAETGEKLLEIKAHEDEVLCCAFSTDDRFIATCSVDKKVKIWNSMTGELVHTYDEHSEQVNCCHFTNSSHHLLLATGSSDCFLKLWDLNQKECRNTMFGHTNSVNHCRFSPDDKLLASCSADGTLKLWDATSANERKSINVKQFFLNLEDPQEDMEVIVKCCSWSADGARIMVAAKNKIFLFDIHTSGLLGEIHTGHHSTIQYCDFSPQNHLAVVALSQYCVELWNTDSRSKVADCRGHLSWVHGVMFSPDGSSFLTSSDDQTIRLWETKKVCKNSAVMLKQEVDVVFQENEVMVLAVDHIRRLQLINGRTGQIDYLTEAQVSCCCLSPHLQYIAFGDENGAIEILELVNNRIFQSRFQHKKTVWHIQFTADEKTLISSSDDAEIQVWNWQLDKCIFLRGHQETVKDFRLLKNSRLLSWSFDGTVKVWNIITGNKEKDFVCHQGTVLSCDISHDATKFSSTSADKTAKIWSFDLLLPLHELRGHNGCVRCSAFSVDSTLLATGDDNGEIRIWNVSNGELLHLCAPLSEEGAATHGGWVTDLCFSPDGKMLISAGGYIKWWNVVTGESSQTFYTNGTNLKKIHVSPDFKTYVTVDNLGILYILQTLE
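System: Reconstituted apoptosome of Apaf-1, cytochrome c, caspase-9, procaspase-3 | Reagent: dATP, cytochrome c, and (Z-DEVD)2-Rh110 caspase-3 substrate | Times: 30 min compound preincubation and 50 min reaction, both room temperature | Detection: Caspase-3-released Rh110 fluorescence, 540 nm emission, 480 nm excitation | Measure: Caspase-3 activity via Apaf-1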
Rh110 act interf = Rh110 fluorescence interference by putative Apaf-1 activators, confirmation, artefact control for Apaf-1 activator project, biochemical, 20 µM; fluorescence interference (activity change), % at 20 µM, hits read low; shares compounds with Apaf1 activ; quenched caspase reaction, Ex480/Em540; 980 tested, under 10 active;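 active = mean activity change at or below -40% when tested at 20 µM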
Apaf-1 act conf2 = Apaf-1 activators, single-dose retest, confirmation, biochemical, fluorescence, DEVD-Rh110, 20 µM | reconstituted apoptosome caspase-3 activity; active compounds read low | AID 504617, 2011 | 980 compounds, 5% hits | activity change, negative = activation, % at 20 µM | shares compounds with Apaf1 activ;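 active = mean activity change at or below -40%, meaning activation of 40% or more, at 20 µM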
The depositor's hits bear a star; / = no result given.

SMILES	Apaf1 activ	Rh110 act interf	Apaf-1 act conf2
Cc1ccc(/C=N/NC(=O)c2ccncc2)cc1	-499*	-5	5
Cc1cccc(NC(=O)CSCC(=O)N(C)Cc2ccc(Cl)c(Cl)c2)c1	63	/	/
CCN(C(=O)Cn1c(=O)n2nc(CCn3nc(C)cc3C)nc2c2ccccc21)c1cccc(C)c1	-291*	9	16
O=C(NC1(O)C(=O)c2ccccc2C1=O)c1c(Cl)cccc1Cl	96	/	/
Cc1ncc([N+](=O)[O-])n1CCN1C(=O)c2ccccc2C1=O	-144*	-3	9
Cc1c(C(=O)N(CCc2ccccc2)Cc2ccccc2)cccc1[N+](=O)[O-]	41	/	/
COC(=O)c1ccccc1NC(=O)CN1C(=O)CSC1=O	-48*	-6	8
CCOc1nc2cnccc2n(CC(=O)Nc2ccccc2F)c1=O	-49*	-1	7
COc1cc(Cl)c(NC2=CC(=O)C(=O)c3ccccc32)c(OC)c1	92	/	/
CCN(CC(=O)Nc1ccc2c(c1)OCCO2)C(=O)/C=C/c1ccc(OC)cc1OC	64	/	/
CCOc1cc(C)c(S(=O)(=O)Nc2ccc(Cl)cn2)cc1C	-40*	5	14
CCN(CC)CCN(C(=O)c1ccc2c(c1)CCCC2)c1nc2ccc(C)cc2s1	51	/	/
CCOc1ccccc1NC(=O)C(CC(C)C)NC(=O)C1CCCCC1 (stereo not given)	-53*	2	-1
Cc1[nH][nH]c(=O)c1C(c1ccc(-c2cccc(C(=O)O)c2)o1)c1c(C)[nH][nH]c1=O	78	/	/
CCC(CO)Oc1cc(NCc2ccc(F)cc2)c2ncn(C(C)C)c2c1 (stereo not given)	43	/	/
CCCCCCCCCCCCCCCC[N+](C)(C)CC	87	/	/
O=S1(=O)N=C(Nc2ccc(S(=O)(=O)N3CCCCC3)cc2)c2ccccc21	-44*	-3	9
Cn1nc(-c2ccccn2)nc2c(=O)n(C)c(=O)nc1-2	98	/	/
COCCN(Cc1ccccc1)C(=O)c1cccc(S(=O)(=O)N2CCN(c3ccccc3)CC2)c1	43	/	/
COC(=O)c1ccc(-c2ncc(-c3cccc4ccccc34)o2)cc1	42	/	/
C#CCOCCOCCOCCNc1nc(N2CCN(C(=O)CCCCCCCCCCNC(=O)[C@H](CO)n3cc(CCCSC)nn3)CC2)nc(N2CCN(C(=O)CCCCCCCCCCNC(=O)[C@H](CCCCN)n3cc(CCO)nn3)CC2)n1	74	/	/
CC(=O)c1ccc(Nc2nc(-c3cccnc3)cs2)cc1	-208*	16	13
COc1ccc(NC(=O)[C@@H]2[C@@H]3C(=O)N(C4CCCCC4)C(=O)[C@@H]3C3c4ccccc4C=CN32)cc1 (stereo not given in full)	51	/	/
CCN(CC)C(=O)CSC(=Nc1ccccc1F)NC#N	-52*	18	11
COc1cc(OC)c2c(-c3ccccc3)cc(=O)oc2c1C(CCN1CCOCC1)c1ccc(N(C)C)cc1 (stereo not given)	52	/	/
SMILES	Apaf1 activ	Rh110 act interf	Apaf-1 act conf2
COc1ccc(C(=O)c2nccc3cc(OC)c(OC)cc23)cc1OC	84	/	/
COc1ccc(CCNC(=O)C(=O)NCC2CCCN2S(=O)(=O)c2ccc(OC)cc2)cc1 (stereo not given)	61	/	/
Clc1ccc(-c2ccc(CNCC3CCCO3)o2)cc1 (stereo not given)	-131*	5	3
CC[C@@H](C)[C@@H]1CN([C@@H](C)CN2CCC[C@H]2CN2C(N)=NC[C@@H]2Cc2ccccc2)C(=N)N1CCCC1CCCC1	62	/	/
CC1(C)N([O-])c2cc([N+](=O)[O-])ccc2[N+]1=O	66	/	/
CC[C@@H](C)[C@@H]1CN([C@@H](CN2CCC[C@H]2CN2C(N)=NC[C@@H]2Cc2ccccc2)C(C)C)C(=N)N1CCCC1CCCC1	63	/	/
O=S(=O)(Nc1ccc(S(=O)(=O)Nc2ncccn2)cc1)c1ccccc1	-510*	15	17
COc1ccc(O)c(C(c2c(C)[nH][nH]c2=O)c2c(C)[nH][nH]c2=O)c1	67	/	/
CCOc1cc(/C=C/c2nc3cc(C)c(C)cc3s2)ccc1OCC(=O)N1CCOCC1	45	/	/
COc1cc(C(=O)N2CCN(c3cccc(C)c3C)CC2)ccc1OCC(=O)N1CCOCC1	51	/	/
Cc1noc(C)c1C(=O)Nc1ccc(F)cc1F	-71*	16	11
CCN(CC)CC(=O)Nc1c(C)cccc1C	-5	/	/
COc1cc2sc3cc(NCC[C@@H]4CCCN4C)ccc3c(=O)c2cc1OC	55	/	/
NS(=O)(=O)c1cccc(NC(=O)CCS(=O)(=O)c2ccc(Cl)cc2)c1	-254*	2	3
CCOC(=O)N1CCC(Nc2c(-c3ccc(C)c(C)c3)c(=O)c2=O)CC1	-202*	10	12
CCCCc1cc(=O)oc2cc(OCC(=O)NCCN3CCOCC3)c(Cl)cc12	61	/	/
O=C1c2ccccc2C(=O)C1c1ccc2ccccc2n1	-334*	6	5
COC(=O)C1=C(C)N(Cc2ccccc2)C(=NCCc2c[nH]c3ccccc23)N[C@H]1c1cccc(F)c1	60	/	/
O=C(NC1CC1)C1=C[C@H](c2ccc(C(F)(F)F)cc2)C[C@H](OCCCCO)O1	50	/	/
CC1=CC(=C(C#N)c2nc3ccccc3s2)C=C(C)N1c1ccc(F)cc1	45	/	/
COc1cccc(NC(=O)C2CCCO2)c1 (stereo not given)	-114*	10	13
CC(=O)N1CCn2c3c(c(=O)c4cc(C)ccc42)CCC31 (stereo not given)	73	/	/
CC(=O)c1cc(C#N)c(Oc2cccc(C(F)(F)F)c2)nc1C	-151*	9	3
Cc1ccc(C2(C)NC(=O)N(CC(=O)Nc3ccc4[nH]c(=O)[nH]c4c3)C2=O)cc1 (stereo not given)	-58*	12	-5
CN(C)/C=C/C(=O)c1ccc(S(=O)(=O)c2ccccc2)cc1	-61*	-2	6
SMILES	Apaf1 activ	Rh110 act interf	Apaf-1 act conf2
O=C(COC(=O)c1ccc([N+](=O)[O-])s1)NNC(=O)c1ccccc1	41	/	/
O=C1C(=O)N(CCN2CCOCC2)C(c2ccccc2)/C1=C(\O)c1ccc2c(c1)OCCO2 (stereo not given)	50	/	/
O=C(NC1CCS(=O)(=O)C1)Oc1ccccc1 (stereo not given)	51	/	/
CC(C)Cc1nnc(NC(=O)C2CSC3(C)CCC(=O)N23)s1 (stereo not given)	-83*	6	13
CC(C)CC(=O)NC(NC(=S)Nc1sc2c(c1C#N)CCCC2)C(Cl)(Cl)Cl (stereo not given)	-215*	5	34
CCc1ccccc1NC(=O)CCS(=O)(=O)c1ccc(OC)cc1	-117*	0	-3
CN(C)CCNC(=O)c1ccc(COc2ccc(Cl)cc2Cl)cc1	46	/	/
Nc1nc2c(s1)CCc1c-2cnn1-c1ccccc1	93	/	/
CC(=O)Oc1ccc2c(c1)Oc1cc(OC(C)=O)ccc1C21OC(=O)c2ccccc21	-259*	-154*	-73*
C[C@H](NC(=O)c1ccc(C(C)(C)C)cc1)C(=O)N1CCN(C/C=C/c2ccccc2)CC1	43	/	/
Cc1nc2sccn2c(=O)c1CCN1CCC(=C(c2ccccc2)c2ccc(F)cc2)CC1	42	/	/
